# Source: ChEMBL document CHEMBL4706565, “Anti-glioma effects of 2-aminothiophene-3-carboxamide derivatives, ANO1 channel blockers” (Eur J Med Chem, 2020)
# The source made the active and inactive calls. The calls are words filed in the database; no cut-off is given here.
# Assays:
# [1] = molecular target: T1, Anoctamin-1 (Homo sapiens) (UniProt Q5XXA6); test: Inhibition of human ANO1 channel expressed in HEK293 cells at 10 uM incubated for 10 mins by FLIPR assay relative to control; assay type: cell-based
# T1 sequence (whole entry): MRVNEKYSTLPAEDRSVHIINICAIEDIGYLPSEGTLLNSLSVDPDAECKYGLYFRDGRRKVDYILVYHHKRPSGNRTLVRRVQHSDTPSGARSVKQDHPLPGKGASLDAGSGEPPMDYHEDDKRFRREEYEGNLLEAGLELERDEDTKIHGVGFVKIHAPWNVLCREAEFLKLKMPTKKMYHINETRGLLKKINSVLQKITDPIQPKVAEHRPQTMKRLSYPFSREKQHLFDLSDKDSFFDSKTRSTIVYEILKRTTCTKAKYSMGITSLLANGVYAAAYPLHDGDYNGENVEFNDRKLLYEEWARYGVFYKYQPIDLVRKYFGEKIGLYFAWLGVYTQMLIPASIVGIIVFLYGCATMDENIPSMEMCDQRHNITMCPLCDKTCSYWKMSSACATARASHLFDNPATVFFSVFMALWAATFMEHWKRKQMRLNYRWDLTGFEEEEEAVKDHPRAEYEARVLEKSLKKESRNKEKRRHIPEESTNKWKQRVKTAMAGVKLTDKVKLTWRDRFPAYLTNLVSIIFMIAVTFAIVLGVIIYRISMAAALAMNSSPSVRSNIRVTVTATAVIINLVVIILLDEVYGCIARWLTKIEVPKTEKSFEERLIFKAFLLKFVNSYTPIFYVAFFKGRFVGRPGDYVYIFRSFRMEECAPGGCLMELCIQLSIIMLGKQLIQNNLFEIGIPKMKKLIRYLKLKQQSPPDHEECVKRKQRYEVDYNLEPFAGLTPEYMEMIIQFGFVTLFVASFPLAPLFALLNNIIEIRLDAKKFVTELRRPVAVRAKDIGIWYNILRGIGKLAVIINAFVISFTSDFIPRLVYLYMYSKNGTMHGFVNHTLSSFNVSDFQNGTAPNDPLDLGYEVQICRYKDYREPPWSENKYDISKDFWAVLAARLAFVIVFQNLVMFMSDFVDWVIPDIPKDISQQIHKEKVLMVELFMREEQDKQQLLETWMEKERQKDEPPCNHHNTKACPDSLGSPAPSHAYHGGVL
# Outline: (§1)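 HEK293 cells expressing human ANO1, 50,000 cells/well, plated overnight. Loaded with FLIPR Red membrane-potential dye in HEPES-buffered saline (pH 7.4) for 40-60 min at room temperature. Compound added for 10 min at room temperature, final DMSO 0.5%.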
# [2] = molecular target: T2, Anoctamin-1 (Mus musculus, UniProt Q8BHY3); test: Inhibition of GFP-fused mouse ANO1 channel expressed in HEK293A cells assessed as inhibition of ATP-induced channel current amplitude at membrane potential of +80 mV by patch clamp electrophysiology assay; assay type: cell-based, HEK293-A
# T2 sequence (Q8BHY3 whole entry): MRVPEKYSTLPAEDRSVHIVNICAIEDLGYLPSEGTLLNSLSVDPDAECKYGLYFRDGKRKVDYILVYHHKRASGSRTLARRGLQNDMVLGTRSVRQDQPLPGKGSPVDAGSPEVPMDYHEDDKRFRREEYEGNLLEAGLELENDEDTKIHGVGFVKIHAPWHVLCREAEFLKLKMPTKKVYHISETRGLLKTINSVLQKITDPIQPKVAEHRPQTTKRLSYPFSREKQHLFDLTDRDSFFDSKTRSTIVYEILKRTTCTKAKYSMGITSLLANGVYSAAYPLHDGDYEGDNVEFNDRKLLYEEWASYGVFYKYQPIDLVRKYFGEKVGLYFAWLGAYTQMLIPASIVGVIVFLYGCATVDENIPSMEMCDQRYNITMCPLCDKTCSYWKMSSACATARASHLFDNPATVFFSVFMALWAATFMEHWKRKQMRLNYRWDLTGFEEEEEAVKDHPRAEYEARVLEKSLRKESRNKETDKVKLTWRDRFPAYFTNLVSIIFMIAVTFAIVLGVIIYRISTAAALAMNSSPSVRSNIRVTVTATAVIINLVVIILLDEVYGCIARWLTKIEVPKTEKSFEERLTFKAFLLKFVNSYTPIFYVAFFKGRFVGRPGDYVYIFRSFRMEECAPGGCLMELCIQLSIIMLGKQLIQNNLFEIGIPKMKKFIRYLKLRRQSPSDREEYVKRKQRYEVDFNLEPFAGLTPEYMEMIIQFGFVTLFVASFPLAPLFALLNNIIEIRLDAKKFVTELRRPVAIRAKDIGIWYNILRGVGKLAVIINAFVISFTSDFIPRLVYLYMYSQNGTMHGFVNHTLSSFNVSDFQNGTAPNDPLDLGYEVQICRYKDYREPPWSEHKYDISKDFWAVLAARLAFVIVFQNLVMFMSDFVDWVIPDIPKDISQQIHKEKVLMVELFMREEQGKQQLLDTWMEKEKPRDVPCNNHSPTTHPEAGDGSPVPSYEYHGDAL
# Outline: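 Whole-cell recording at room temperature in HEK293A cells transfected with GFP-mANO1, GFP-mANO2 or GFP-mTTYH1. 1 s ramps from +80 to -80 mV, holding potential -10 mV. For ANO1/ANO2: pipette CsCl 146 mM with Ca-EGTA-NMDG, pH 7.3; bath NaCl-based, pH 7.3. For TTYH1: Tris-aspartate pipette (pH 7.2) and Tris-HCl bath (pH 7.4), with […] and BaCl2 added to block K+ channels, and hypotonic (220 mOsm/kg) bath. Washout recordings assessed reversibility.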
# [3] = tested on: U-251; test: Antiproliferative activity against human U251 cells overexpressing ANO1 assessed as reduction in cell viability measured after 72 hrs by Celltiter-glo assay; assay type: functional
# Outline: (§2)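 5.0×10^3 cells/well seeded, overnight, then compounds added as 1:4 serial dilutions in DMSO; viability read after 72 h with CellTiter-Glo luminescence. GI50 from fitted dose-response curves; triplicate wells, SD from three independent experiments. DMEM for U251 and U138, MEM for U87MG, both with 10% FBS and pen/strep, 37 °C, 5% CO2.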
# [4] = tested on: U138-MG; test: Antiproliferative activity against human U138 cells overexpressing ANO1 assessed as reduction in cell viability at 100 uM measured after 72 hrs by Celltiter-glo assay; assay type: functional; outline: as §2
# [5] = tested on: U-87 MG; test: Antiproliferative activity against human U87MG cells overexpressing ANO1 assessed as reduction in cell viability measured after 72 hrs by Celltiter-glo assay; assay type: functional, U-87MG ATCC; outline: as §2
# [6] = molecular target: T3, Anoctamin-1 (Homo sapiens, UniProt Q5XXA6); test: Inhibition of human ANO1 channel expressed in HEK293 cells incubated for 10 mins by FLIPR assay; assay type: cell-based; outline: as §1
# T3 sequence (Q5XXA6 whole entry): T1 sequence (whole entry)
# [7] = Antiproliferative activity against mouse primary astrocytes assessed as reduction in cell viability at 100 uM measured after 72 hrs by Celltiter-Glo luminescent assay; assay type: cell-based, Astrocyte
# Outline: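 Primary astrocytes isolated from adult mouse brain by a previously reported method. 5.0×10^3 cells/well, compound as 1:4 serial DMSO dilutions, CellTiter-Glo viability at 72 h.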
# [8] = tested on: U138-MG; test: Antiproliferative activity against human U138 cells overexpressing ANO1 assessed as reduction in cell viability measured after 72 hrs by Celltiter-glo assay; assay type: functional; outline: as §2
# [9] = tested on: U-87 MG; test: Antiproliferative activity against human U87MG cells overexpressing ANO1 assessed as reduction in cell viability at 100 uM measured after 72 hrs by Celltiter-glo assay; assay type: functional, U-87MG ATCC; outline: as §2
# [10] = tested on: U-251; test: Inhibition of cell migration in human U251 cells at 10 uM incubated for 18 hrs by wound healing assay; assay type: functional
# Outline: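 U251 monolayer, 2.0×10^5 cells/well, plated overnight, then scratched and washed with PBS. Wound area imaged before and after incubation; migration ratio taken from migrated area. One-way ANOVA.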
# [11] = tested on: U-251; test: Inhibition of cell invasion in human U251 cells at 10 uM incubated for 48 hrs by Boyden chamber method; assay type: functional
# Outline: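 Boyden chamber invasion: U251 cells serum-starved 24 h, then 2.5×10^5 cells seeded in 8-μm ECMatrix-coated transwells. Treated with compound at 1 or 10 μM for 48 h at 37 °C. Invasion ratio from relative fluorescence.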
# [12] = tested on: U-251; test: Inhibition of colony formation in human U251 cells at 10 uM incubated for 14 days by crystal violet dye based assay; assay type: functional; conditions: time 14.0 day
# Outline: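 Colonies stained 24 h with crystal violet in methanol/formaldehyde/PBS, washed, extracted with 10% acetic acid and read at A570 nm. Compared against DMSO control.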
# [13] = tested on: U-251; test: Inhibition of anchorage-independent colony formation in human U251 cells at 10 uM incubated for 14 days by crystal violet staining based soft agar colony formation assay; assay type: functional, cell-based; conditions: time 14.0 day
# Outline: (§3)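 Soft agar assay: 2.0×10^3 U251 cells in complete medium with 0.3% agar over a 0.6% bottom agar layer. Treated with compounds at 1-100 μM for 14 days, 37 °C, 5% CO2. Colonies stained with crystal violet for 24 h, whole wells photographed and colonies counted against DMSO control; n = 3.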
# [14] = tested on: U-251; test: Inhibition of anchorage-independent colony formation in human U251 cells at 100 uM incubated for 14 days by crystal violet staining based soft agar colony formation assay; assay type: functional; conditions: time 14.0 day; outline: as §3
compound,measurement,setting,value
NC(=O)c1c(NC(=S)NC(=O)c2ccc(C(F)(F)F)cc2)sc2c1CCC2,inhibition,[1],< 10%
COc1ccccc1/C=N/NC(=O)COc1ccc(Cl)cc1C,IC50,[2],0.03 µM
NC(=O)c1c(NC(=S)NC(=O)c2ccccc2)sc2c1CCCCC2,inhibition,[1],21.1%
NC(=O)c1c(NC(=O)c2ccco2)sc2c1CCCCC2,inhibition,[1],< 10%
CC(C)(C)C1CCc2c(sc(NC(=O)c3ccco3)c2C(N)=O)C1 (centres undefined),inhibition,[1],< 10%
NC(=O)c1c(NC(=O)c2ccco2)sc2c1CCC2,inhibition,[1],51.5%
CC(C)(C)C1CCc2c(sc(NC(=S)NC(=O)c3ccco3)c2C(N)=O)C1 (centres undefined),inhibition,[1],13.8%
CC(C)(C)C1CCc2c(sc(NC(=S)NC(=O)c3ccccc3)c2C(N)=O)C1 (centres undefined),inhibition,[1],70.3%
same,GI50,[3],70.2 µM
same,IC50,[2],5.66 µM
same,inhibition at 100 µM,[4],< 50%
same,GI50,[5],82.4 µM
same,IC50,[6],3.09 µM
same,"inhibition at 72 h, 100 µM",[7],< 50%
NC(=O)c1ccsc1N,inhibition,[1],< 10%
NC(=O)c1c(NC(=S)NC(=O)c2cccc(C(F)(F)F)c2)sc2c1CCC2,inhibition,[1],26.7%
NC(=O)c1c(NC(=S)NC(=O)c2ccco2)sc2c1CCC2,inhibition,[1],< 10%
NC(=O)c1c(NC(=S)NC(=O)c2cccc(Cl)c2)sc2c1CCC2,inhibition,[1],< 10%
CC(C)(C)C(=O)Nc1sccc1C(N)=O,inhibition,[1],< 10%
NC(=O)c1c(N)sc2c1CCC2,inhibition,[1],15.4%
CC(C)(C)C(=O)Nc1sc2c(c1C(N)=O)CCC2,inhibition,[1],12.5%
NC(=O)c1c(NC(=S)NC(=O)c2ccc3c(c2)OCCO3)sc2c1CCC2,inhibition,[1],12.3%
NC(=O)c1c(NC(=S)NC(=O)c2ccco2)sc2c1CCCCC2,inhibition,[1],21.8%
NC(=O)c1c(NC(=O)c2ccccc2)sc2c1CCC2,inhibition,[1],< 10%
NC(=O)c1c(NC(=O)c2ccccc2)sc2c1CCCCC2,inhibition,[1],12.1%
NC(=O)c1ccsc1NC(=O)c1ccco1,inhibition,[1],39.5%
COc1cc(OC)cc(C(=O)NC(=S)Nc2sc3c(c2C(N)=O)CCC3)c1,inhibition,[1],46.1%
NC(=O)c1c(N)sc2c1CCCCC2,inhibition,[1],< 10%
NC(=O)c1c(NC(=S)NC(=O)c2ccccc2)sc2c1CCC2,inhibition,[1],70.5%
same,GI50,[3],24.4 µM
same,IC50,[2],2.63 µM
same,GI50,[5],26 µM
same,IC50,[6],2.83 µM
same,GI50,[8],17.1 µM
NC(=O)c1ccsc1NC(=O)c1ccccc1,inhibition,[1],< 10%
CC(C)(C)C1CCc2c(sc(N)c2C(N)=O)C1 (centres undefined),inhibition,[1],80.1%
same,GI50,[3],83.2 µM
same,IC50,[2],2.5 µM
same,inhibition at 100 µM,[4],< 50%
same,inhibition at 100 µM,[9],< 50%
same,IC50,[6],2.95 µM
same,"inhibition at 72 h, 100 µM",[7],< 50%
Cc1ncsc1C(=O)NC(=S)Nc1sc2c(c1C(N)=O)CCC2,inhibition,[1],< 10%
CC(C)(C)C1CCc2c(sc(NC(=O)c3ccccc3)c2C(N)=O)C1 (centres undefined),inhibition,[1],22%
COc1ccc(C(=O)NC(=S)Nc2sc3c(c2C(N)=O)CCC3)cc1OC,inhibition,[1],< 10%
Cc1ccccc1NC(=O)c1c(NC(=O)C(F)(F)Br)sc2c1CCCCC2,GI50,[3],45.3 µM
same,inhibition at 10 µM,[10],16.7%
same,IC50,[2],0.05 µM
same,GI50,[5],48 µM
same,inhibition at 10 µM,[11],11.7%
same,inhibition,[12],inactive
same,inhibition,[13],inactive
same,inhibition,[14],inactive
same,GI50,[8],29.4 µM
same,"inhibition at 72 h, 100 µM",[7],< 50%
NC(=O)c1c(NC(=S)NC(=O)c2ccc3c(c2)OCO3)sc2c1CCC2,inhibition,[1],16.3%
NC(=O)c1c(NC(=S)NC(=O)c2ccccc2Cl)sc2c1CCC2,inhibition,[1],76.7%
same,GI50,[3],94.6 µM
same,IC50,[2],3.12 µM
same,inhibition at 100 µM,[4],< 50%
same,inhibition at 100 µM,[9],< 50%
same,IC50,[6],2.29 µM
same,"inhibition at 72 h, 100 µM",[7],< 50%
COc1cc(C(=O)NC(=S)Nc2sc3c(c2C(N)=O)CCC3)cc(OC)c1OC,inhibition,[1],< 10%
